{"source": "ChEMBL document CHEMBL1130127", "about": "“Synthesis, photophysical properties, in vivo photosensitizing efficacy, and human serum albumin binding properties of some novel bacteriochlorins” (J Med Chem, 1997)", "key": {"Mus musculus [1]": {"system": "Mus musculus", "experiment": "The compound was tested in vivo for photosensitizing efficacy in DBA/2 Mice transplanted with SMT/F tumors and the activity is expressed as % response at ( 21-25 days) 24 hours post injection at 5.0 mg/kg concentration", "type": "functional, organism-based", "set-up": "dose 5 mg/kg", "method_in_brief": "(§1)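 Female DBA/2 HA-DD mice, 5-7 weeks old. A 1 mm SMT-F tumor piece from a donor was trocar-implanted subcutaneously in the axilla. At about 5 mm tumor diameter, sensitizer in 1% Tween 80/water was given iv; dose was based on extinction coefficient. At 3 or 24 h after injection, restrained mice had the tumor lit with 135 J/cm2 laser light at the in vivo long-wavelength maximum. Tumor response was followed to day 30; six mice/group.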"}, "Mus musculus [2]": {"system": "Mus musculus", "experiment": "The compound was tested in vivo for photosensitizing efficacy in DBA/2 Mice transplanted with SMT/F tumors and the activity is expressed as % response at ( 26-30 days) 24 hours post injection at 5.0 mg/kg concentration", "type": "functional, organism-based", "set-up": "dose 5 mg/kg", "method_in_brief": "as §1"}, "Mus musculus [3]": {"system": "Mus musculus", "experiment": "The compound was tested in vivo for photosensitizing efficacy in DBA/2 Mice transplanted with SMT/F tumors and the activity is expressed as % response at ( 6-10 days) 24 hours post injection at 5.0 mg/kg concentration", "type": "functional, organism-based", "set-up": "dose 5 mg/kg", "method_in_brief": "as §1"}, "Mus musculus [4]": {"system": "Mus musculus", "experiment": "The compound was tested in vivo for photosensitizing efficacy in DBA/2 Mice transplanted with SMT/F tumors and the activity is expressed as % response at (1-5 days) 24 hours post injection at 5.0 mg/kg concentration", "type": "functional, organism-based", "set-up": "dose 5 mg/kg", "method_in_brief": "as §1"}, "Mus musculus [5]": {"system": "Mus musculus", "experiment": "The compound was tested in vivo for photosensitizing efficacy in DBA/2 Mice transplanted with SMT/F tumors and the activity is expressed as % response at (11-15 days) 24 hours post injection at 5.0 mg/kg concentration", "type": "functional, organism-based", "set-up": "dose 5 mg/kg", "method_in_brief": "as §1"}, "Mus musculus [6]": {"system": "Mus musculus", "experiment": "The compound was tested in vivo for photosensitizing efficacy in DBA/2 Mice transplanted with SMT/F tumors and the activity is expressed as % response at (16-20 days) 24 hours post injection at 5.0 mg/kg concentration", "type": "functional, organism-based", "set-up": "dose 5 mg/kg", "method_in_brief": "as §1"}, "Mus musculus [7]": {"system": "Mus musculus", "experiment": "The compound was tested in vivo for photosensitizing efficacy in DBA/2 Mice transplanted with SMT/F tumors and the activity is expressed as % response at (21-25 days) 3 hours post injection at 2.5 mg/kg concentration", "type": "functional", "method_in_brief": "as §1"}, "Mus musculus [8]": {"system": "Mus musculus", "experiment": "The compound was tested in vivo for photosensitizing efficacy in DBA/2 Mice transplanted with SMT/F tumors and the activity is expressed as % response at (1-5 days) 24 hours post injection at 5.0 mg/kg concentration; No response", "type": "functional, organism-based", "set-up": "dose 5 mg/kg", "method_in_brief": "as §1"}, "Mus musculus [9]": {"system": "Mus musculus", "experiment": "The compound was tested in vivo for photosensitizing efficacy in DBA/2 Mice transplanted with SMT/F tumors and the activity is expressed as % response at (1-5 days) 3 hours post injection at 1 mg/kg concentration", "type": "functional", "method_in_brief": "as §1"}, "Mus musculus [10]": {"system": "Mus musculus", "experiment": "The compound was tested in vivo for photosensitizing efficacy in DBA/2 Mice transplanted with SMT/F tumors and the activity is expressed as % response at (1-5 days) 3 hours post injection at 2.5 mg/kg concentration", "type": "functional", "method_in_brief": "as §1"}, "Mus musculus [11]": {"system": "Mus musculus", "experiment": "The compound was tested in vivo for photosensitizing efficacy in DBA/2 Mice transplanted with SMT/F tumors and the activity is expressed as % response at (11-15 days) 24 hours post injection at 5 mg/kg concentration; No response", "type": "functional, organism-based", "set-up": "dose 5 mg/kg", "method_in_brief": "as §1"}, "Mus musculus [12]": {"system": "Mus musculus", "experiment": "The compound was tested in vivo for photosensitizing efficacy in DBA/2 Mice transplanted with SMT/F tumors and the activity is expressed as % response at (11-15 days) 3 hours post injection at 1 mg/kg concentration", "type": "functional", "method_in_brief": "as §1"}, "Mus musculus [13]": {"system": "Mus musculus", "experiment": "The compound was tested in vivo for photosensitizing efficacy in DBA/2 Mice transplanted with SMT/F tumors and the activity is expressed as % response at (11-15 days) 3 hours post injection at 2.5 mg/kg concentration", "type": "functional", "method_in_brief": "as §1"}, "Mus musculus [14]": {"system": "Mus musculus", "experiment": "The compound was tested in vivo for photosensitizing efficacy in DBA/2 Mice transplanted with SMT/F tumors and the activity is expressed as % response at (16-20 days) 24 hours post injection at 5 mg/kg concentration; No response", "type": "functional, organism-based", "set-up": "dose 5 mg/kg", "method_in_brief": "as §1"}, "Mus musculus [15]": {"system": "Mus musculus", "experiment": "The compound was tested in vivo for photosensitizing efficacy in DBA/2 Mice transplanted with SMT/F tumors and the activity is expressed as % response at (16-20 days) 3 hours post injection at 1 mg/kg concentration", "type": "functional", "method_in_brief": "as §1"}, "Mus musculus [16]": {"system": "Mus musculus", "experiment": "The compound was tested in vivo for photosensitizing efficacy in DBA/2 Mice transplanted with SMT/F tumors and the activity is expressed as % response at (16-20 days) 3 hours post injection at 2.5 mg/kg concentration", "type": "functional", "method_in_brief": "as §1"}, "Mus musculus [17]": {"system": "Mus musculus", "experiment": "The compound was tested in vivo for photosensitizing efficacy in DBA/2 Mice transplanted with SMT/F tumors and the activity is expressed as % response at (26-30 days) 24 hours post injection at 5 mg/kg concentration; No response", "type": "functional, organism-based", "set-up": "dose 5 mg/kg"}, "Mus musculus [18]": {"system": "Mus musculus", "experiment": "The compound was tested in vivo for photosensitizing efficacy in DBA/2 Mice transplanted with SMT/F tumors and the activity is expressed as % response at (26-30 days) 3 hours post injection at 1 mg/kg concentration", "type": "functional"}, "Mus musculus [19]": {"system": "Mus musculus", "experiment": "The compound was tested in vivo for photosensitizing efficacy in DBA/2 Mice transplanted with SMT/F tumors and the activity is expressed as % response at (26-30 days) 3 hours post injection at 2.5 mg/kg concentration", "type": "functional"}, "Mus musculus [20]": {"system": "Mus musculus", "experiment": "The compound was tested in vivo for photosensitizing efficacy in DBA/2 Mice transplanted with SMT/F tumors and the activity is expressed as % response at (6-10 days) 24 hours post injection at 5 mg/kg concentration; No response", "type": "functional, organism-based", "set-up": "dose 5 mg/kg"}, "Mus musculus [21]": {"system": "Mus musculus", "experiment": "The compound was tested in vivo for photosensitizing efficacy in DBA/2 Mice transplanted with SMT/F tumors and the activity is expressed as % response at (6-10 days) 3 hours post injection at 1 mg/kg concentration", "type": "functional"}, "Mus musculus [22]": {"system": "Mus musculus", "experiment": "The compound was tested in vivo for photosensitizing efficacy in DBA/2 Mice transplanted with SMT/F tumors and the activity is expressed as % response at (6-10 days) 3 hours post injection at 2.5 mg/kg concentration", "type": "functional", "method_in_brief": "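SMT-F tumor piece (1 mm) from donor implanted subcutaneously by trocar into axilla of 5–7-week-old female DBA/2 HA-DD mice; treated at ~5 mm diameter. Sensitizer dissolved in 1% Tween 80/water, given iv; 3 h later restrained mouse's tumor illuminated with 135 J/cm2 laser light at in vivo long-wavelength absorption maximum. Tumor response scored over 30 days; six mice/group.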"}, "Mus musculus [23]": {"system": "Mus musculus", "experiment": "The compound was tested in vivo for photosensitizing efficacy in DBA/2 Mice transplanted with SMT/F tumors and the activity is expressed as % response at (21-25 days) 24 hours post injection at 5 mg/kg concentration; No response", "type": "functional, organism-based", "set-up": "dose 5 mg/kg", "method_in_brief": "as §1"}, "Mus musculus [24]": {"system": "Mus musculus", "experiment": "The compound was tested in vivo for photosensitizing efficacy in DBA/2 Mice transplanted with SMT/F tumors and the activity is expressed as % response at (21-25 days) 3 hours post injection at 1 mg/kg concentration", "type": "functional", "method_in_brief": "as §1"}, "Albumin [25]": {"target": "T1, Albumin (Homo sapiens, UniProt P02768)", "T1 sequence (P02768 whole entry)": "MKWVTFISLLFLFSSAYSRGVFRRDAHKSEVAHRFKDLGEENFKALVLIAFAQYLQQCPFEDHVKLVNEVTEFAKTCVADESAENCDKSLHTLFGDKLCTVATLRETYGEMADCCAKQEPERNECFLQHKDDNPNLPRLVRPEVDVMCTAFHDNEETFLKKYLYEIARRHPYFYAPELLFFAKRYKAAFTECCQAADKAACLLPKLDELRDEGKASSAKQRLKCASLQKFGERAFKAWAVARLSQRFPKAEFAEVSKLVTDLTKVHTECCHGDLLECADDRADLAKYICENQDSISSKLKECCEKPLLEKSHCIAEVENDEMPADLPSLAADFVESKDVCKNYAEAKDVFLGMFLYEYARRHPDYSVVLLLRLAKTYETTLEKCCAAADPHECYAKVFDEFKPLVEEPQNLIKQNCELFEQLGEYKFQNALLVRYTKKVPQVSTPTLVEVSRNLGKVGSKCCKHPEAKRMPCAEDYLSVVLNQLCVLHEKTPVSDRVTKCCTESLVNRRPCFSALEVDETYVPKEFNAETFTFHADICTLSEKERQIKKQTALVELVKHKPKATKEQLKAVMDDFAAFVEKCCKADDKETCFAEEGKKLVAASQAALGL", "experiment": "Binding affinity against Human serum albumin(Site I).", "method_in_brief": "(§2)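 Fluorometric titration: HSA and sensitizer fixed at 1 × 10^-6 mol/L. Site probe varied 4 × 10^-7 to 2 × 10^-6 mol/L: DNSA for site I, read at 472 nm; DP for site II, read at 476 nm; excitation 340 nm. Incubated 4 °C, pH 7.0, 4 h, dark. Bound probe taken from standard curves of free probe (water) and HSA-bound probe (2.5 × 10^-5 mol/L HSA).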"}, "Albumin [26]": {"target": "T1, Albumin", "experiment": "Binding affinity against Human serum albumin(Site II).", "method_in_brief": "as §2"}}, "note": "Active and inactive are the calls of the source. No cut-off for these calls is given here.", "data": [{"molecule": "PORFIMER SODIUM", "values": [{"measurement": "Response", "setting": "Mus musculus [1]", "result": 50, "unit": "%"}, {"measurement": "Response", "setting": "Mus musculus [2]", "result": 50, "unit": "%"}, {"measurement": "Response", "setting": "Mus musculus [3]", "result": 100, "unit": "%"}, {"measurement": "Response", "setting": "Mus musculus [4]", "result": 100, "unit": "%"}, {"measurement": "Response", "setting": "Mus musculus [5]", "result": 80, "unit": "%"}, {"measurement": "Response", "setting": "Mus musculus [6]", "result": 60, "unit": "%"}]}, {"molecule": "CCc1c(C)c2[nH]c1cc1[nH]c(cc3nc4c(c5nc(c2C=O)[C@@H](C)[C@@H]5CCC(=O)NC(CC(=O)OC(C)(C)C)C(=O)OC(C)(C)C)CCC4=C3C)C(=O)C1(C)CC", "note": "(stereo partly specified)", "values": [{"measurement": "Response", "setting": "Mus musculus [7]", "result": 60, "unit": "%"}, {"measurement": "Response", "setting": "Mus musculus [8]", "result": "inactive"}, {"measurement": "Response", "setting": "Mus musculus [9]", "result": 100, "unit": "%"}, {"measurement": "Response", "setting": "Mus musculus [10]", "result": 100, "unit": "%"}, {"measurement": "Response", "setting": "Mus musculus [11]", "result": "inactive"}, {"measurement": "Response", "setting": "Mus musculus [12]", "result": 60, "unit": "%"}, {"measurement": "Response", "setting": "Mus musculus [13]", "result": 60, "unit": "%"}, {"measurement": "Response", "setting": "Mus musculus [14]", "result": "inactive"}, {"measurement": "Response", "setting": "Mus musculus [15]", "result": 60, "unit": "%"}, {"measurement": "Response", "setting": "Mus musculus [16]", "result": 60, "unit": "%"}, {"measurement": "Response", "setting": "Mus musculus [17]", "result": "inactive"}, {"measurement": "Response", "setting": "Mus musculus [18]", "result": 50, "unit": "%"}, {"measurement": "Response", "setting": "Mus musculus [19]", "result": 60, "unit": "%"}, {"measurement": "Response", "setting": "Mus musculus [20]", "result": "inactive"}, {"measurement": "Response", "setting": "Mus musculus [21]", "result": 80, "unit": "%"}, {"measurement": "Response", "setting": "Mus musculus [22]", "result": 100, "unit": "%"}, {"measurement": "Response", "setting": "Mus musculus [23]", "result": "inactive"}, {"measurement": "Response", "setting": "Mus musculus [24]", "result": 50, "unit": "%"}, {"measurement": "Binding constant", "setting": "Albumin [25]", "result": "500000 l M-1"}, {"measurement": "Binding constant", "setting": "Albumin [26]", "result": "500000 l M-1"}]}]}
